Assay results taken from ChEMBL document CHEMBL3739303, “Targeting the Src Homology 2 (SH2) Domain of Signal Transducer and Activator of Transcription 6 (STAT6) with Cell-Permeable, Phosphatase-Stable Phosphopeptide Mimics Potently Inhibits Tyr641 Phosphorylation and Transcriptional Activity” (J Med Chem, 2015).
The source made the active and inactive calls. The calls are words filed in the database; no cut-off is given here.

Experiments:
[1] = biological target: RAC-alpha serine/threonine-protein kinase (Homo sapiens) (UniProt P31749); test: Inhibition of EGF-induced AKT phosphorylation at S473 in human MDA-MB-468 cells at 5 uM incubated for 2 hrs followed by stimulation with EGF for 1 hr by Western blot assay; assay type: cell-based
[2] = biological target: Signal transducer and activator of transcription 3 (Mus musculus) (UniProt P42227); test: Inhibition of IL6-induced STAT3 phosphorylation at S727 in CD4+ T lymphocytes isolated from C57BL/6J mouse preincubated for 2 hrs followed by activation with plate-bound anti-CD3/anti-CD28 for 15 mins by Western blot analysis
[3] = biological target: T1, Signal transducer and activator of transcription 6 (Homo sapiens) (UniProt P42226); test: Inhibition of IL-13-stimulated STAT6 SH2 domain phosphorylation in human Beas-2B cells assessed as inhibition of CCL26 mRNA expression at 100 nM preincubated for 2 hrs followed by stimulation with IL-13 for 24 hrs by RT-PCR analysis relative to control
T1 sequence (whole entry): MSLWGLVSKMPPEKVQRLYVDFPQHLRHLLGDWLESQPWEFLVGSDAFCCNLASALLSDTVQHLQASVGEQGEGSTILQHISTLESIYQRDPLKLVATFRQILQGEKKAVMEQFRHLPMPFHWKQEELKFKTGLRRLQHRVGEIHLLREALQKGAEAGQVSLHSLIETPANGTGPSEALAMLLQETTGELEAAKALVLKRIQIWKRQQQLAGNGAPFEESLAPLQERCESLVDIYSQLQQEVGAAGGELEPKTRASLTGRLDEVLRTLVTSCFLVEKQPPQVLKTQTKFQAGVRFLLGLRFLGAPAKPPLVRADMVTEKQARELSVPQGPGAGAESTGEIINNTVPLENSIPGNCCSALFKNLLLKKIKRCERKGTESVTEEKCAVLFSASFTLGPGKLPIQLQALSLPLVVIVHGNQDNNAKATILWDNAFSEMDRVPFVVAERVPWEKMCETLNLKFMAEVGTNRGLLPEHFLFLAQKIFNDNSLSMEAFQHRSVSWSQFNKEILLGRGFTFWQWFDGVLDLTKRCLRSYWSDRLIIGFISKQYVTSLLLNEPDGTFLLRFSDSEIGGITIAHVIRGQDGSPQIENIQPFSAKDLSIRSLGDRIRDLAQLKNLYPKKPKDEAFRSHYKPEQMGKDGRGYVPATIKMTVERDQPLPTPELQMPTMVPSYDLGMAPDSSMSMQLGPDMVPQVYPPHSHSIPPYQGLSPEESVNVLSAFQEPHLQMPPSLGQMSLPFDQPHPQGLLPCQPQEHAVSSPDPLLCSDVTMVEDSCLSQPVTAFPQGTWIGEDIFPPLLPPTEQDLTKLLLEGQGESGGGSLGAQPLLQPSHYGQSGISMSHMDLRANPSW

[4] = biological target: T2, Signal transducer and activator of transcription 1 (Mus musculus) (UniProt P42225); test: Inhibition of IL6-induced STAT1 phosphorylation at Y701 in CD4+ T lymphocytes isolated from C57BL/6J mouse preincubated for 2 hrs followed by activation with plate-bound anti-CD3/anti-CD28 and IL6 for 15 mins by Western blot analysis; assay type: cell-based
T2 sequence (whole entry): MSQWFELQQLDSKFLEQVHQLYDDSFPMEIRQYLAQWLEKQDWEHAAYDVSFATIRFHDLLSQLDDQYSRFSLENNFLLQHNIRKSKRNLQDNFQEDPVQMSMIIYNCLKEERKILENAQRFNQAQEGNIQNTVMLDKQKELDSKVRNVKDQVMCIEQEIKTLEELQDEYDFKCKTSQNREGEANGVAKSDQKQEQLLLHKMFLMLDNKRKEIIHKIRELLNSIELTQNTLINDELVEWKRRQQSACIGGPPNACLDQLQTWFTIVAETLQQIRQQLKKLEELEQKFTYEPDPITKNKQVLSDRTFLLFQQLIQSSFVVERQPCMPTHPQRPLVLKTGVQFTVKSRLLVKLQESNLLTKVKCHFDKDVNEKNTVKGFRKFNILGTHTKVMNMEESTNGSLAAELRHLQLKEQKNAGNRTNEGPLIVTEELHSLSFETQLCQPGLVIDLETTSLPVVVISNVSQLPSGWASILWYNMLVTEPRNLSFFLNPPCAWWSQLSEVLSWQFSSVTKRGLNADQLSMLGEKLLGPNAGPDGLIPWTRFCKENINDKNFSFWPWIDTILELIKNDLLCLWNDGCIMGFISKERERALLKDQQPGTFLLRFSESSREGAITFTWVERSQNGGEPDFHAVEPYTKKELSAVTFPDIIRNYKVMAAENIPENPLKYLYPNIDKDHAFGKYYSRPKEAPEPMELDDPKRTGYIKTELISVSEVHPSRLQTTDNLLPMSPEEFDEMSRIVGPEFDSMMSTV
Method in brief: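 CD4+ T cells from C57BL/6J mice, sorted by AutoMACS; activated 15 min with plate-bound anti-CD3 and/or anti-CD28 with IL-2, IL-6 or IL-4; lysed with protease inhibitors plus 10 mM NaF and 1 mM Na3VO4; Bradford-normalised immunoblots for pSTAT1 (Tyr701), pSTAT5 (Tyr694), pSTAT6 (Tyr641) and total STATs.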

[5] = Cytotoxicity against human BEAS2B cells assessed as cell viability after 72 hrs by MTS assay; assay type: cell-based; conditions: beas-2b
Method in brief: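 Beas-2B seeded at 2000 cells/well; 10 mM DMSO stocks serially diluted in DMSO and equal amounts added to cultures; 72 h at 37 °C; medium replaced by 1:5 MTS/PBS, 1 h further incubation; viable cells read as optical density at 490 nm.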

Chain of RAC-alpha serine/threonine-protein kinase (Homo sapiens) (P31749 whole entry): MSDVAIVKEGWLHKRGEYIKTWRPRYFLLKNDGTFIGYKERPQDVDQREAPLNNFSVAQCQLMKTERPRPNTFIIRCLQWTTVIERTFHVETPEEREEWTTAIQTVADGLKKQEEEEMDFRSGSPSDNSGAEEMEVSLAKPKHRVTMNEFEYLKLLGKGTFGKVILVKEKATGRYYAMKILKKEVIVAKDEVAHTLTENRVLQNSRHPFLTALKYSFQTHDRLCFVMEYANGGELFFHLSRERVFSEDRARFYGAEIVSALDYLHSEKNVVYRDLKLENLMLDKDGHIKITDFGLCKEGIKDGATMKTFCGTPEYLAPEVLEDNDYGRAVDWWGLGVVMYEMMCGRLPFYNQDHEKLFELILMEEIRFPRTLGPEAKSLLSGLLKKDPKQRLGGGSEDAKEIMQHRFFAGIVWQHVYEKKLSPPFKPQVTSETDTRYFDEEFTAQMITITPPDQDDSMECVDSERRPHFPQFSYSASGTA
Chain of Signal transducer and activator of transcription 3 (Mus musculus) (P42227 whole entry, the tested form may be a part): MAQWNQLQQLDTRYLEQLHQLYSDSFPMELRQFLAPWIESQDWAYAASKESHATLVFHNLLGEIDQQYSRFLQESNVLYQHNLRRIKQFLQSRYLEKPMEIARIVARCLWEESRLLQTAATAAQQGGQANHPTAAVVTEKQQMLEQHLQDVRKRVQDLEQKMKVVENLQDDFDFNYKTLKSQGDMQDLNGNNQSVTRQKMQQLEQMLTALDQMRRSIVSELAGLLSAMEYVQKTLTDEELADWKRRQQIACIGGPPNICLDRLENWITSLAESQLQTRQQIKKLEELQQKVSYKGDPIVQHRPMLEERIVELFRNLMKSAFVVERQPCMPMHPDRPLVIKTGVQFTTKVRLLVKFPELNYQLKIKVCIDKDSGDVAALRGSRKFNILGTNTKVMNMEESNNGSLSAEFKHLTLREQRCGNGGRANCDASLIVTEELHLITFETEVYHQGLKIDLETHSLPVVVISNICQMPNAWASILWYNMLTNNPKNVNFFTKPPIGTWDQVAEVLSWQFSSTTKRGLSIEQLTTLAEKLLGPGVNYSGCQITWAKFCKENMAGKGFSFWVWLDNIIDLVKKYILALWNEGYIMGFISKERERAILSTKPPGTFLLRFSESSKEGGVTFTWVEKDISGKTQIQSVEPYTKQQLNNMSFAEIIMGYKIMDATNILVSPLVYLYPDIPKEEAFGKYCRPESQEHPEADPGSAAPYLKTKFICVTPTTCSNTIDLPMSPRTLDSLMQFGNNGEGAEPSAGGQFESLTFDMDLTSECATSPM

inhibition [1]: Active
inhibition [2]: inactive
inhibition [3]: > 50%
inhibition [4]: inactive
Compound: C/C(=C\C(=O)N[C@H](C(=O)N1CCC[C@H]1C(=O)N(C)c1ccccc1)C(C)(C)C)c1ccc(C(F)(F)P(=O)(OCOC(=O)C(C)(C)C)OCOC(=O)C(C)(C)C)cc1
Activity [5]: Non-toxic
